Laboratory results published in ChEMBL document CHEMBL2424623, “Enantioselective binding of chiral 1,14-dimethyl[5]helicene-spermine ligands with B- and Z-DNA” (Bioorg Med Chem, 2013).
Values joined by “and” are separate entries in the source; they are usually repeats but may differ in a detail not shown here. Identical values can stand only once. Active and inactive are the calls of the source. The rule behind the calls is not given here.

What was measured:
[1] = Selectivity ratio of Ka for 5'-biotin-conjugated d(TTTTCGCm8GCG-TTTT-CGCm8GCG) DNA (unknown origin) to Ka for 5'-biotin-conjugated d(TTTTCGCGCG-TTTT-CGCGCG) DNA (unknown origin)
[2] = Binding affinity to d(CGCm8GCG)2 DNA (unknown origin) assessed as association constant at 1.7 compound to DNA molar ratio by ITC analysis
Outline: (§1)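 Isothermal titration calorimetry at 25.0 °C. Ligand at 1 mM, dissolved in the final ODN dialysate, was titrated into 10.0 µM duplex d(CGCGCG)2 or d(CGCm8GCG)2 in 5 mM Na cacodylate, 100 mM NaCl, pH 7.0. The first 2 µL injection was followed by 10 µL injections, and the first injection was discarded. Samples were degassed. Stoichiometry is ligand per duplex.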

[3] = Binding affinity to d(CGCGCG)2 DNA (unknown origin) assessed as association constant at 4.0 compound to DNA molar ratio by ITC analysis; outline: as §1
[4] = Selectivity ratio of Ka for d(CGCGCG)2 DNA (unknown origin) to Ka for d(CGCm8GCG)2 DNA (unknown origin); outline: as §1
[5] = Selectivity ratio of Ka for 5'-biotin-conjugated d(TTTTCGCGCG-TTTT-CGCGCG) DNA (unknown origin) to Ka for 5'-biotin-conjugated d(TTTTCGCm8GCG-TTTT-CGCm8GCG) DNA (unknown origin)
[6] = Binding affinity to d(CGCm8GCG)2 DNA (unknown origin) assessed as association constant at 1.8 compound to DNA molar ratio by ITC analysis; outline: as §1
[7] = Selectivity ratio of Ka for d(CGCm8GCG)2 DNA (unknown origin) to Ka for d(CGCGCG)2 DNA (unknown origin); outline: as §1
[8] = Dissociation rate to 5'-biotin-conjugated d(TTTTCGCGCG-TTTT-CGCGCG) DNA (unknown origin) measured for 150 seconds by SPR analysis
[9] = Binding affinity to d(CGCGCG)2 DNA (unknown origin) assessed as association constant at 2:1 DNA to compound ratio by ITC analysis; outline: as §1
[10] = Binding affinity to d(CGCGCG)2 DNA (unknown origin) assessed as association constant at 2.0 compound to DNA molar ratio by ITC analysis; outline: as §1
[11] = Induction of d(CGCGCG)2 DNA (unknown origin) to d(CGCm8GCG)2 DNA transition up to 160 uM by CD spectra analysis in presence of low concentration of NaCl
Outline: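 CD at 20 °C in a 2 mm cell. 20 µM d(CGCGCG)2 in 5 mM Na cacodylate, 100 mM NaCl, pH 7.0, was titrated with ligand stock from 0 to 160 µM. Spectra were blank-corrected and averaged over four scans.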

[12] = Binding affinity to d(CGCm8GCG)2 DNA (unknown origin) assessed as change in UV-melting temperature at 5 uM
Outline: (§2)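 UV melting used 5 µM B- or Z-DNA in 5 mM Na cacodylate, 100 mM NaCl, pH 7.0, with or without 5 µM ligand. Temperature was ramped at 1 °C/min between 10 and 60 °C.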

[13] = Dissociation rate to 5'-biotin-conjugated d(TTTTCGCm8GCG-TTTT-CGCm8GCG) DNA (unknown origin) measured for 150 seconds by SPR analysis
[14] = Binding affinity to d(CGCGCG)2 DNA (unknown origin) assessed as association constant at 3.5 compound to DNA molar ratio by ITC analysis; outline: as §1
[15] = Binding affinity to d(CGCm8GCG)2 DNA (unknown origin) assessed as association constant at 4.1 compound to DNA molar ratio by ITC analysis; outline: as §1
[16] = Binding affinity to d(CGCGCG)2 DNA (unknown origin) assessed as change in UV-melting temperature at 5 uM; outline: as §2

Compound | Selectivity ratio [1] | Ka [2] | Ka [3] | Selectivity ratio [4] | Selectivity ratio [5] | Ka [6] | Selectivity ratio [7] | koff [8] | Ka [9] | Ka [10] | Activity [11] | ΔTm [12] | koff [13] | Ka [14] | Ka [15] | ΔTm [16]
Cc1cccc2ccc3c4c(c5ccc6cccc(C)c6c5c3c12)C(=O)N(CCCNCCCCNCCCN)C4=O | 2 | 0.67 ×10⁷ /M | 0.083 ×10⁷ /M | 50 | 7 | 0.17 ×10⁷ /M | 2 | 3.7 ×10⁻³ /s and 8.59 ×10⁻³ /s | 3.7 ×10⁸ /M | 36.7 ×10⁷ /M | Active | 7.5 °C and 3.3 °C | 5.48 ×10⁻³ /s and 6.68 ×10⁻³ /s | – | – | –
NCCCNCCCCNCCCN1C(=O)C(c2ccc3ccccc3c2)=C(c2ccc3ccccc3c2)C1=O | – | – | – | – | – | – | – | 7.49 ×10⁻³ /s | – | – | – | 18 °C | 6.66 ×10⁻³ /s | 0.62 ×10⁷ /M | 0.31 ×10⁷ /M | 16 °C
